ChEMBL document CHEMBL1124344, “5-Piperazinylalkyl-2(3H)-oxazolones with neuroleptic activity” (J Med Chem, 1989)

Experiments:
Mus musculus [1] = assay: Inhibition of spontaneous motor activity in mice, by administering perorally at a dose of 70 mg/kg; format: functional; settings: route oral
Method in brief: (§1)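 Mice fasted overnight, then dosed orally with compound (weighed as base) suspended in arabic gum, 10 mL/kg, with vehicle controls; 1 h pretreatment for screening tests, 1 or 5 h for others. Groups of five; locomotor activity counted 10 min in photocell activity cage, at least two groups per dose. ED50 = dose giving 50% inhibition versus controls, by probit analysis.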

[2] = Lethal dose in mice (LD50) following i.p. dosing; format: toxicity, organism-based; settings: mouse, in vivo, ip
Method in brief: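 Acute toxicity tested in mice by the intraperitoneal route. LD50 is the dose killing 50% of treated mice, computed by Finney probit analysis; values are approximate.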

Rattus norvegicus [3] = assay: Activity to evoke catalepsy in rats, by administering perorally at a dose of 70 mg/kg; format: functional; settings: route oral
Method in brief: (§2)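 Rats fasted overnight and given oral doses in arabic gum suspension (10 mL/kg), 1 h before screening or 1 and 5 h before profile testing. Forelegs placed on a horizontal bar 7 cm high, three times at 5-min intervals. Immobility of at least 15 s counts as catalepsy. ED50 is the dose giving catalepsy in 50% of rats, by probit analysis. Parenthetical entries give the maximal dose and percent activity.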

Mus musculus [4] = assay: Antagonistic activity against amphetamine-induced Hypermobility in mice, by administering perorally at a dose of 70 mg/kg; format: functional; settings: route oral
Method in brief: (§3)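 Male mice in groups of five, fasted overnight, given oral drug in arabic gum suspension (10 mL/kg) 1 or 5 h ahead. Amphetamine 4 mg/kg ip given 30 min after drug. Ten minutes later locomotion is recorded for 15 min in a photocell actophotometer. ED50 is 50% reduction versus control hypermotility, by probit analysis. Parenthetical entries give the maximal dose and percent activity.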

Rattus norvegicus [5] = assay: Antagonistic activity against apomorphine-induced stereotypy in rats, by administering perorally at a dose of 70 mg/kg; format: functional; settings: route oral
Method in brief: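 Male rats fasted overnight and given oral doses in arabic gum suspension (10 mL/kg) 1 h, or 1 and 5 h, before challenge. Apomorphine 3 mg/kg iv, with stereotypy observed 20 min later. ED50 is the dose inhibiting stereotypy in 50% of rats, per Janssen's method. Parenthetical entries give the maximal dose and percent activity.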

Mus musculus [6] = assay: Contractile activity in skeletal muscles, after 1 hour of peroral administration in mouse; format: functional; settings: Muscle tissue, po
Method in brief: (§4)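 Male mice were placed for 1 h on a 60° inclined wire screen just after dosing and 4 h later. In a second test, trained mice hung by the forepaws from a horizontal 1.8 mm wire 15 cm up; normal mice touch it with a hind paw within 2 s and stay ≥1 min. ED50 is the dose making 50% fall. Dosing was oral in gum arabic suspension at 10 mL/kg after an overnight fast.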

Mus musculus [7] = assay: Activity of inclined screen in mouse, after 5 hour of peroral administration in mouse; format: functional
Method in brief: (§5)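 Male mice placed for 1 h on a wire screen inclined 60°, just after oral dosing and 4 h later; ataxic or relaxed mice slide off. Fasted overnight, 10 per dose, vehicle controls. Compounds weighed as bases, suspended in arabic gum, 10 mL/kg orally; ED50 by Finney probit analysis.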

Rattus norvegicus [8] = assay: Activity to evoke catalepsy, after 1 hour of peroral administration in rats; format: functional; settings: po; method in brief: as §2
Rattus norvegicus [9] = assay: Antagonistic activity against apomorphine-induced stereotypy in rats, by administering perorally at a dose of 80 mg/kg; settings: po, read-out: Inhibition
Mus musculus [10] = assay: Contractile activity in skeletal muscles, after 5 hour of peroral administration in mouse at a dose of 40 mg/kg; format: functional; settings: Muscle tissue, route oral
Method in brief: (§6)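 Male mice suspended by forepaws from a 1.8-mm wire stretched 15 cm above a plane. Trained normal mice touch the wire with a hind paw within 2 s (traction) and hang at least 1 min (suspension). Oral dosing 1 or 5 h before. ED50 is the dose making 50% of mice fall without traction and suspension.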

Mus musculus [11] = assay: Anticonvulsant activity against tryptamine-induced convulsions, after 5 hour of peroral administration in mouse at a dose of 40 mg/kg; format: functional; settings: route oral
Method in brief: (§7)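 Male mice dosed orally (arabic gum, 10 mL/kg) 1 or 5 h before challenge with tryptamine 100 mg/kg iv, pentylenetetrazol 110 mg/kg ip, or maximal electroshock. Protection means no bilateral forepaw clonic seizures and head twitches (tryptamine) or no tonic hind-limb extension (others). ED50 protects 50% of mice.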

Mus musculus [12] = assay: Inhibition against apomorphine-induced climbing, after 1 hour of peroral administration in mouse; format: functional; settings: po
Method in brief: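 Mice were dosed orally (gum arabic suspension, 10 mL/kg, fasted), then given apomorphine 1 mg/kg sc and placed in cylindrical cages with vertical metal bars. Climbing was scored 0 for four paws on the floor, 1 for forefeet on the wall, 2 for four paws on the wall. ED50 is the dose halving the control score.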

Mus musculus [13] = assay: Effect on skeletal muscle tone, after 5 hour of peroral administration in mouse; format: functional; settings: Muscle tissue, po; method in brief: as §4
Mus musculus [14] = assay: Effect on skeletal muscle tone, after 1 hour of peroral administration in mouse; format: functional; settings: Muscle tissue, po; method in brief: as §6
Rattus norvegicus [15] = assay: Inhibition against conditioned avoidance response, after 1 hour of peroral administration in rats; format: functional; settings: po
Method in brief: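 Male rats were trained in a shuttle box to avoid grid-floor shock by crossing compartments during a warning period. Dosing was oral as a gum arabic suspension at 10 mL/kg after an overnight fast. Percent inhibition was computed against a pretraining test. ED50 is the dose giving 50% inhibition.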

Rattus norvegicus [16] = assay: Antagonistic activity against amphetamine-induced stereotypy, after 5 hour of peroral administration in rats at a dose of 20 mg/kg; settings: po, read-out: Inhibition
Mus musculus [17] = assay: Activity of inclined screen in mouse, after 1 hour of peroral administration in mouse; format: functional; method in brief: as §5
Mus musculus [18] = assay: Suppression of aggressive behavior, after 5 hour of peroral administration in mouse at a dose of 10 mg/kg; format: functional; settings: route oral
Method in brief: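 Male mice made aggressive by about 1 month of isolation in individual black cages plus weekly testosterone cyclopentylpropionate 250 mg/kg sc. Pairs preselected for aggressiveness shortly before oral dosing 1 or 5 h beforehand; attack on a nonisolated male within 15 min scored. ED50 is the dose suppressing aggression in 50% of animals.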

Mus musculus [19] = assay: Antagonistic activity against amphetamine-induced Hypermobility in mouse by administering perorally; format: functional; settings: po; method in brief: as §3
Mus musculus [20] = assay: Suppression of aggressive behavior, after 1 hour of peroral administration in mouse; format: functional; settings: po
Method in brief: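 Male mice made aggressive by isolation in individual black cages for about 1 month plus weekly testosterone cyclopentylpropionate 250 mg/kg sc; pairs preselected for attack on a nonisolated male within 15 min. Oral dosing (arabic gum, 10 mL/kg) 1 or 5 h before test, overnight fast. ED50 = dose suppressing aggression in 50% of animals, probit analysis.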

Mus musculus [21] = assay: Inhibition of spontaneous motor activity, after 1 hour of peroral administration in mouse; format: functional; settings: po; method in brief: as §1
Mus musculus [22] = assay: Anticonvulsant activity against pentylenetetrazole-induced convulsions, after 1 hour of peroral administration in mouse at a dose of 40 mg/kg; format: functional; settings: route oral; method in brief: as §7
Mus musculus [23] = assay: Anticonvulsant activity against tryptamine-induced convulsions, after 1 hour of peroral administration in mouse; format: functional; settings: po
Method in brief: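 Compounds were dosed as bases suspended in arabic gum at 10 mL/kg orally, after an overnight fast, with vehicle controls. Protection meant no bilateral forepaw clonic seizures or head twitches (tryptamine), or no tonic hind-limb extension (the other two). ED50 is the dose protecting 50%, by probit analysis.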

Mus musculus [24] = assay: Inhibitory activity against tremorine-induced tremors, after 1 hour of peroral administration in mouse; format: functional; settings: po
Method in brief: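 Male mice given oral drug, then tremorine 20 mg/kg ip 1 h later; central tremor and peripheral salivation recorded. ED50 is the dose protecting 50% of animals from tremorine effects, by probit analysis.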

Rattus norvegicus [25] = assay: Antagonistic activity against amphetamine-induced stereotypy, after 1 hour of peroral administration in rats at a dose of 20 mg/kg; settings: po, read-out: Inhibition
Mus musculus [26] = assay: Antagonistic activity against amphetamine-induced hypermotility, after 5 hour of peroral administration in mouse; format: functional; settings: po; method in brief: as §3
Rattus norvegicus [27] = assay: Antagonistic activity against apomorphine-induced stereotypy, after 1 hour of peroral administration in rats at a dose of 80 mg/kg; settings: po, read-out: Inhibition
Mus musculus [28] = assay: Antagonistic activity against amphetamine-induced hypermotility, after 1 hour of peroral administration in mouse; format: functional; settings: po; method in brief: as §3
Mus musculus [29] = assay: Inhibition of spontaneous motor activity, after 5 hour of peroral administration in mouse; format: functional; settings: po; method in brief: as §1
Mus musculus [30] = assay: Potentiation against pentobarbital-induced sleeping, after 1 hour of peroral administration in mouse; format: functional; settings: po
Method in brief: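 Female mice fasted overnight, dosed orally 1 or 5 h beforehand as arabic gum suspension, 10 mL/kg, with vehicle controls. Subhypnotic pentobarbital 10 mg/kg iv; 3 min later placed on back, effect scored as complete loss of righting reflex for at least 15 s. ED50 = dose producing this in 50% of mice, probit analysis.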

Mus musculus [31] = assay: Anticonvulsant activity against pentylenetetrazole-induced convulsions, after 5 hour of peroral administration in mouse at a dose of 40 mg/kg; format: functional; settings: route oral; method in brief: as §7
Mus musculus [32] = assay: Anticonvulsant activity against electroshock-induced convulsions, after 1 hour of peroral administration in mouse at a dose of 26 mg/kg; format: functional; settings: route oral; method in brief: as §7
Rattus norvegicus [33] = assay: Body weight gain, after 1 hour of peroral administration in rats; format: functional; settings: po
Method in brief: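 Female rats (250–280 g), individually caged, on 22-h food deprivation with pellets 10–12 a.m.; weighed before and after eating. After 30–40 days training, oral drug given 1 h before the 2-h feeding. Weight gain expressed as percent of the two preceding control days; ED50 is the dose giving 50% reduction.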

Mus musculus [34] = assay: Inhibition of spontaneous motor activity in mouse, by administering perorally; format: functional; settings: po; method in brief: as §1
Rattus norvegicus [35] = assay: Antagonistic activity against apomorphine-induced stereotypy, after 5 hour of peroral administration in rats at a dose of 80 mg/kg; settings: po, read-out: Inhibition
Mus musculus [36] = assay: Inhibitory activity against tremorine-induced salivation, after 1 hour of peroral administration in mouse; format: functional; settings: po
Method in brief: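 Male mice fasted overnight, dosed orally with arabic gum suspension (10 mL/kg) 1 or 5 h before test, vehicle controls included. Tremorine 20 mg/kg ip given 1 h after compounds; central (tremor) and peripheral (salivation) parasympathetic signs recorded. ED50 = dose protecting 50% of animals, by probit analysis.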

Rattus norvegicus [37] = assay: Inhibition against conditioned avoidance response, after 5 hour of peroral administration in rats at a dose of 20 mg/kg; settings: po, read-out: Inhibition
Rattus norvegicus [38] = species: Rattus norvegicus; assay: animal or person; settings: po, read-out: Inhibition
Mus musculus [39] = assay: Inhibitory activity against tremorine-induced tremors, after 5 hour of peroral administration in mouse; format: functional; settings: po

Work on CSc1ccc(-c2nc(O)oc2CCN2CCN(c3ccccc3)CC2)cc1 yielded an inhibition in vivo at 70 mg/kg (Mus musculus [1]) of 47%, an LD50 [2] of 250 mg/kg and an inhibition in vivo at 70 mg/kg (Rattus norvegicus [3]) of 0%. The inhibition in vivo at 70 mg/kg (Mus musculus [4]) was 0% and the inhibition in vivo at 70 mg/kg (Rattus norvegicus [5]) was 0%.
In the case of CN1CCN(C2=Nc3cc(Cl)ccc3Nc3ccccc32)CC1 [CLOZAPINE], the ED50 (Mus musculus [6]) is reported as 40 mg/kg, the ED50 (Mus musculus [7]) is reported as 18.8 mg/kg and the ED50 (Rattus norvegicus [8]) is reported as 34 mg/kg. For the same molecule, the inhibition in vivo at 80 mg/kg (Rattus norvegicus [9]) was 30%, the inhibition in vivo at 40 mg/kg (Mus musculus [10]) was 10% and the inhibition in vivo at 40 mg/kg (Mus musculus [11]) was 0%. It also gave an ED50 (Mus musculus [12]) of 12 mg/kg, an ED50 (Mus musculus [13]) of 30 mg/kg and an ED50 (Mus musculus [14]) of 9.2 mg/kg. For the same molecule, the ED50 (Rattus norvegicus [15]) was 8.6 mg/kg, the inhibition in vivo at 20 mg/kg (Rattus norvegicus [16]) was 0% and the LD50 [2] was 100 mg/kg. It also gave an ED50 (Mus musculus [17]) of 9.3 mg/kg, an inhibition in vivo at 10 mg/kg (Mus musculus [18]) of 0% and an ED50 (Mus musculus [19]) of 4.5 mg/kg. For the same molecule, the ED50 (Mus musculus [20]) was 3.5 mg/kg, the ED50 (Mus musculus [21]) was 4.2 mg/kg and the inhibition in vivo at 40 mg/kg (Mus musculus [22]) was 0%. For the same molecule, the ED50 (Mus musculus [23]) was 10.3 mg/kg, the ED50 (Mus musculus [24]) was 30 mg/kg and the inhibition in vivo at 20 mg/kg (Rattus norvegicus [25]) was 20%. For the same molecule, the ED50 (Mus musculus [26]) was 20.1 mg/kg, the inhibition in vivo at 80 mg/kg (Rattus norvegicus [27]) was 30% and the ED50 (Mus musculus [28]) was 4.5 mg/kg. The ED50 (Mus musculus [29]) was 23 mg/kg, the ED50 (Mus musculus [30]) was 6.6 mg/kg and the inhibition in vivo at 40 mg/kg (Mus musculus [31]) was 0%. The inhibition in vivo at 26 mg/kg (Mus musculus [32]) was 37%, the ED50 (Rattus norvegicus [33]) was 8 mg/kg and the ED50 (Mus musculus [34]) was 4.2 mg/kg. The inhibition in vivo at 80 mg/kg (Rattus norvegicus [35]) was 0%, the ED50 (Mus musculus [36]) was 6.9 mg/kg and the inhibition in vivo at 20 mg/kg (Rattus norvegicus [37]) was 0%. The inhibition in vivo at 26 mg/kg (Rattus norvegicus [38]) was 37% and the ED50 (Mus musculus [39]) was 30 mg/kg.
